Calls of active or inactive are those of the source. The calls are words filed in the database; no cut-off is given here.
How the values were obtained:
[1] = tested on: Rattus norvegicus; experiment: […] activity in fructose-challenged Sprague-Dawley rat assessed as increase in liver ACOX1 mRNA expression at 10 mg/kg, po administered once daily via gavage for 2 weeks measured after 5 hrs fasting by SYBR green dye-based RT-PCR analysis; assay type: functional, organism-based
How it was run: (§1)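 Male rats were given 25% fructose in drinking water for 3 weeks. They then received 10 mg/kg/day orally in 0.5% methylcellulose (vehicle control) for 2 more weeks while fructose continued. Liver mRNA was measured by real-time RT-PCR, normalized to β2-microglobulin and set as 1 in the vehicle group. Values are means ± S.D.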

[2] = tested on: Rattus norvegicus; experiment: […] activity in fructose-challenged Sprague-Dawley rat assessed as increase in liver ACADM mRNA expression at 10 mg/kg, po administered once daily via gavage for 2 weeks measured after 5 hrs fasting by SYBR green dye-based RT-PCR analysis; assay type: functional, organism-based; how it was run: as §1
[3] = biological target: T1, Peroxisome proliferator-activated receptor gamma (Homo sapiens) (UniProt P37231); experiment: Transactivation of human GAL4-fused PPARgamma expressed in human HepG2 cells at 30 uM after 24 hrs by renilla luciferase reporter gene assay; assay type: cell-based
T1 sequence (whole entry): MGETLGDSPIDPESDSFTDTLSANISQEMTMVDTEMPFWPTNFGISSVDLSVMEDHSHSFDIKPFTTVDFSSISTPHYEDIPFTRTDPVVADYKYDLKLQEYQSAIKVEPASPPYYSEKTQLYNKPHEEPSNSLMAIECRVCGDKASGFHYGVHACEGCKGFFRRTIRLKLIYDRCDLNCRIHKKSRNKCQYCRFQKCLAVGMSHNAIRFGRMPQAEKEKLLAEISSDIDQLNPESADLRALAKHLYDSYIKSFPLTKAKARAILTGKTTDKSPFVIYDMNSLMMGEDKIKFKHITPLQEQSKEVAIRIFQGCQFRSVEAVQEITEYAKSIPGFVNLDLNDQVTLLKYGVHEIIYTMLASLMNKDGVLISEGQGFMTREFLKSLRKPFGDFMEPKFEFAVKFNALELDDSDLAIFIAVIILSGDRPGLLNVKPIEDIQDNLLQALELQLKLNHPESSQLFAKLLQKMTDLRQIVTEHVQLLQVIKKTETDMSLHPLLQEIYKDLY
How it was run: (§2)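 HepG2 cells carried GAL4-fused human PPARγ or PPARδ, or mouse or rat PPARα, plus the 4xUAS-tk-luc reporter. Cells treated across a concentration range for 24 h. Luciferase normalized to Renilla activity and expressed as fold induction over vehicle, set as 1.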

[4] = biological target: T2, Peroxisome proliferator-activated receptor delta (Homo sapiens) (UniProt Q03181); experiment: Transactivation of human GAL4-fused PPARdelta expressed in human HepG2 cells after 24 hrs by dual renilla-luciferase reporter gene assay; assay type: cell-based; how it was run: as §2
T2 sequence (whole entry): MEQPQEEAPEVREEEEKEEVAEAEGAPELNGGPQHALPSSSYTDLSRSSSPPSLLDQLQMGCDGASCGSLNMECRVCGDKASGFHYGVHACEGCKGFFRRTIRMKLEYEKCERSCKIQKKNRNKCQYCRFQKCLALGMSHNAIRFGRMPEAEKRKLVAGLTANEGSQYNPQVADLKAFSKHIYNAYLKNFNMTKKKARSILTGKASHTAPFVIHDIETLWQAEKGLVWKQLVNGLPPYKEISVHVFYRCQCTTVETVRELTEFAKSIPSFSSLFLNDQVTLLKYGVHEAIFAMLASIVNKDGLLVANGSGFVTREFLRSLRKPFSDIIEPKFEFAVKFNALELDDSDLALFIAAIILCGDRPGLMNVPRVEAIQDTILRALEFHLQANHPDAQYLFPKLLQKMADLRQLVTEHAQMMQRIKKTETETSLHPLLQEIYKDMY

[5] = biological target: T3, Peroxisome proliferator-activated receptor alpha (Homo sapiens) (UniProt Q07869); experiment: Transactivation of human PPARalpha in human FLC4 cells assessed as upregulation of PDK4 mRNA expression after 48 hrs by SYBR green dye-based RT-PCR analysis; assay type: cell-based
T3 sequence (whole entry): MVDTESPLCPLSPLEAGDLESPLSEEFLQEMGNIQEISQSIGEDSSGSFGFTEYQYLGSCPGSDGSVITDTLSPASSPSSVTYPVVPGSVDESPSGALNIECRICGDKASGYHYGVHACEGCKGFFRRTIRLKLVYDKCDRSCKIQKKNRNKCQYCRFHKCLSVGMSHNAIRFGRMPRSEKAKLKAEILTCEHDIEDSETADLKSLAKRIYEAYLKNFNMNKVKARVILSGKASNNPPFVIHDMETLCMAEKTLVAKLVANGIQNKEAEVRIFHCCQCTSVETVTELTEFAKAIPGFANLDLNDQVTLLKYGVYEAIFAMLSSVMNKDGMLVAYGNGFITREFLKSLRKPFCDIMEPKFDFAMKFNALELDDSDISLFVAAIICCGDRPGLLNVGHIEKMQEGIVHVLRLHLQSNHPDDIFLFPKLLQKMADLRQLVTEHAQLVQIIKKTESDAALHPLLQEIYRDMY
How it was run: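 FLC4 cells treated for 48 h with various concentrations. PDK4 mRNA measured by real-time RT-PCR, normalized to β2-microglobulin and set as 1 in vehicle. Values are means ± S.D.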

[6] = tested on: Rattus norvegicus; experiment: […] activity in fructose-challenged Sprague-Dawley rat assessed as reduction in serum triglyceride level at 10 mg/kg, po administered once daily via gavage for 2 weeks measured after 5 hrs fasting; assay type: functional, organism-based
How it was run: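 Male rats had 25% fructose in drinking water for 3 weeks, then oral dosing at 10 mg/kg/day for 2 weeks with fructose continued. The vehicle group got 0.5% methylcellulose. Serum triglyceride was measured after the 2-week treatment.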

[7] = tested on: Rattus norvegicus; experiment: […] activity in fructose-challenged Sprague-Dawley rat assessed as increase in liver SLC25A20 mRNA expression at 10 mg/kg, po administered once daily via gavage for 2 weeks measured after 5 hrs fasting by SYBR green dye-based RT-PCR analysis; assay type: functional, organism-based; how it was run: as §1
[8] = biological target: Peroxisome proliferator-activated receptor alpha (Homo sapiens) (UniProt Q07869); experiment: Displacement of fluormone pan-PPAR green from GST-tagged human PPARalpha ligand binding domain after 3 hrs by TR-FRET assay
[9] = Selectivity ratio of EC50 for rat GAL4-fused PPARalpha expressed in human HepG2 cells to EC50 for human GAL4-fused PPARalpha LBD expressed in human HepG2 cells; assay type: cell-based
[10] = Selectivity ratio of EC50 for mouse GAL4-fused PPARalpha expressed in human HepG2 cells to EC50 for human GAL4-fused PPARalpha LBD expressed in human HepG2 cells; assay type: cell-based
[11] = biological target: T3, Peroxisome proliferator-activated receptor alpha (Homo sapiens); experiment: Transactivation of human PPARalpha LBD expressed in human HepG2 cells at 10 uM after 24 hrs in presence of PPARalpha antagonist by dual renilla-luciferase reporter gene assay; assay type: cell-based
How it was run: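 Transfected HepG2 cells (4xUAS-tk-luc plus pBIND-hPPARα) were pretreated 1 h with graded GW6471 before agonist was added at 10 μM final. Reporter luciferase was read after treatment. Percent inhibition was calculated relative to activity without GW6471, taken as 100%.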

[12] = tested on: Rattus norvegicus; experiment: […] activity in fructose-challenged Sprague-Dawley rat assessed as increase in liver CPT1A mRNA expression at 10 mg/kg, po administered once daily via gavage for 2 weeks measured after 5 hrs fasting by SYBR green dye-based RT-PCR analysis; assay type: functional, organism-based; how it was run: as §1
[13] = biological target: T3, Peroxisome proliferator-activated receptor alpha (Homo sapiens); experiment: Transactivation of human GAL4-fused PPARalpha LBD expressed in human HepG2 cells at 1 uM after 24 hrs by dual renilla-luciferase reporter gene assay relative to fenofibrate; assay type: cell-based
How it was run: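 HepG2 cells cotransfected with 4xUAS-tk-luc and pBIND-hPPARα. Cells treated 24 h with compound at 1 μM final; fenofibrate 10 μM served as reference and 0.1% DMSO as vehicle. Read-out by reporter gene luciferase assay.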

Activity [3]: Active
Activity [4]: inactive
Activity [5]: Dose-dependent effect
inhibition [8]: Dose-dependent effect
Activity [11]: inactive
activation relative to fenofibrate [13]: 187
SMILES: Cc1cc(C(=O)O)c2c(C(C)C)nn(-c3ccc(Cl)cc3)c2n1
Activity [1]: Active
Activity [2]: Active
Activity [6]: Active
Activity [7]: Active
Ratio EC50 [9]: 20
Ratio EC50 [10]: 20
Activity [12]: Active
